Screening results as filed in PubChem.
Rows were chosen to be rich in hits. Some 3.5% of all compounds tested hit in one or more screens of this group.
RGS4 inh: inhibitors of human RGS4. B-score at 10 µM. HEK293 M3R/RGS4 inducible, Fluo-4 calcium flux; hits give high values; triggered by carbachol at its EC20. 0.45% of 310,000 active. P49798;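 active = B-score, a plate-corrected calcium signal, over three deviations above library mean, with baseline fluorescence within five deviations of library mean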;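 note: RGS4 expression induced by doxycycline in cells with stable M3 receptor; B-score is computed from the integrated fluorescence ratio over baseline after carbachol; higher B-score means a larger calcium signal and so more RGS4 inhibition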
Target sequence (P49798 whole entry, looked up): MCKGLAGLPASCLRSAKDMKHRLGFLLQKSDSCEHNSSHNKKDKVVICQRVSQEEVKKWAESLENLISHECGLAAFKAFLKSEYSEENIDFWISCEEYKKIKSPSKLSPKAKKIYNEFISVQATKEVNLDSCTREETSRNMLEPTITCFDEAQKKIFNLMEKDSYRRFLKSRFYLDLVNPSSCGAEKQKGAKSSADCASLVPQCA
MrgX1 agonist: activates human MrgX1 receptor signaling; Q96LB2; MrgX1-HEK293 cells, Fluo-4 calcium fluorescence, agonist mode; hits give high values; B-score at 10 µM; 0.44% of 310,000 active; AID 588627;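 active = calcium response B-score plate-corrected fluorescence ratio at least 3 library SD, with starting fluorescence B-score inside 5 SD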
Target sequence (Q96LB2 whole entry, looked up): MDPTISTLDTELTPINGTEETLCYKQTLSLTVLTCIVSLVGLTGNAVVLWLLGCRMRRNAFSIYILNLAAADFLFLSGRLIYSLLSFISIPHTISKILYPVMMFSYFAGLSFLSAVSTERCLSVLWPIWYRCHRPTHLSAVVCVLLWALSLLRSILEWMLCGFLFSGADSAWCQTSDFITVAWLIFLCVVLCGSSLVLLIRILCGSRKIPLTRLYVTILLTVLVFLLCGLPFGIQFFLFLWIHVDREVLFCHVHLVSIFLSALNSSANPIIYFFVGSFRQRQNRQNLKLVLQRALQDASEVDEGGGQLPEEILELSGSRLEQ
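times = overnight plating, then 30 min 37 °C plus 30 min room-temperature dye loading | assay system = stable human MrgX1 HEK293 cell line | input = fifteen thousand cells per well | signal = kinetic calcium dye fluorescence, Fluo-4 NW | dosing = compound delivered in addition one of three | read-out = B-scored fluorescence response ratio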
RGS4 act: RGS4 potentiation or activation | HEK293 M3R/inducible RGS4, carbachol calcium flux Fluo4; hits give low values | B-score at 10 µM | 0.92% of 310,000 active | AID 463111;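 active = B-score of the integrated calcium signal more than 4 SD below the library mean, with starting fluorescence not abnormally high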;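 note: negative B-score means reduced calcium response which marks RGS4 activation or potentiation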
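Test system: HEK293 cells with stable M3R and inducible RGS4; also added: carbachol at ECmax as muscarinic agonist stimulus; schedule: dye loading 30 min 37 °C, buffer rest 30 min RT; technique: kinetic calcium fluorescence imaging with Fluo4-AM dye, 2 µM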
MrgX1 antagonist: human MrgX1 receptor antagonism, primary screen. Q96LB2. MRGX1-HEK293 calcium flux, Fluo-4, BAM8-22 antagonism; hits give low values. B-score at 10 µM. 1.3% of 310,000 active. AID 588676;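 active = calcium-response B-score plate-corrected more than 3 library SD below zero, starting fluorescence within 5 deviations, no agonist response on first addition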;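 note: peak minus trough fluorescence over baseline after final BAM8-22 challenge near maximal dose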
MrgX1 PAM: human MrgX1 positive allosteric modulation, primary screen. 0.63% of 310,000 active. Q96LB2. MrgX1-HEK293, Fluo-4 calcium flux, FDSS; hits give high values. B-score at 10 µM;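 active = plate-corrected calcium response at least 3 library SD above typical, normal starting fluorescence, not activating the receptor alone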;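 note: compound read alongside a low EC10 to EC30 dose of BAM8-22 agonist; peak minus trough fluorescence over baseline measured at the second addition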
Numbers without * were called inactive; i = inactive; . = no result shown.

SMILES	RGS4 inh	MrgX1 agonist	RGS4 act	MrgX1 antagonist	MrgX1 PAM
Cc1cc(C)[n+](-c2ccc(C(C)C)cc2)c2[nH]c(=O)[nH]c(=O)c12	i	i	-9*	i	i
CC(=O)c1ccc(NC(=O)C2CC(=O)N(C(C)C)C2)cc1 (stereo unspecified)	i	i	i	i	i
C/C(=N/NC(=O)c1ccccc1O)c1ccc(N2C(=O)C3CCCCC3C2=O)cc1 (stereo unspecified)	i	i	i	-8*	i
CCCc1cc(=O)oc2cc(C)cc(OC(C)C(=O)NCC(O)c3ccccc3)c12 (stereo unspecified)	i	i	i	i	i
O=C1/C(=C/c2cccc([N+](=O)[O-])c2)CCc2ccccc21	i	i	i	-5.85*	i
O=C(/C=C/c1ccccc1)NC(=S)Nc1ccc2c3c(cccc13)CC2	i	i	i	-14.3*	i
COc1ccc(C2CC(C(F)(F)F)n3nc(CO)c(Cl)c3N2)cc1OC (stereo unspecified)	i	i	i	i	i
Fc1ccc(C2C3=C(Nc4ncnn42)c2ccccc2OC3c2ccncc2)cc1 (stereo unspecified)	i	i	i	i	i
CC(=O)c1sc(NC(=O)c2ccc(Cn3cc(Br)cn3)o2)nc1C	i	i	i	i	6.54*
CCc1ccc(OCC(=O)NNC(=O)Cc2c(F)cccc2Cl)cc1	i	i	i	-6.89*	i
CC(=O)Nc1sc2c(c1C(c1ccccc1Cl)N1CCN(CCO)CC1)CCCC2 (stereo unspecified)	i	i	-7.51*	i	i
C[C@@H]1O[C@@H](OC2C(O)C(OCCc3ccc(O)c(O)c3)OC(CO)C2OC(=O)/C=C/c2ccc(O)c(O)c2)[C@H](O)[C@H](O)[C@H]1O (stereo partly specified)	i	i	i	-5.14*	i
COc1cc([N+](=O)[O-])cc(/C=C2/SC(=S)N(Cc3ccccc3)C2=O)c1O	i	42.8*	-7.58*	i	i
O=Nc1c(-c2cccc([N+](=O)[O-])c2)nc2ncccn12	6.21*	i	i	i	i
CCOC(=O)C1CCN(C(=O)Nc2ccc3nc(-c4ccco4)c(-c4ccco4)nc3c2)CC1	i	i	i	-4.99*	i
Cc1ccc(NS(=O)(=O)c2cc(Br)cnc2N)c(Cl)c1	i	i	-6.95*	i	i
Cc1nc2cc(C(=O)O)ccc2n1-c1ccccc1	i	i	i	i	i
Cc1onc(-c2ccccc2)c1C(=O)N=C(N)c1ccc(C(F)(F)F)cc1	i	i	i	i	i
CC(=O)NCc1ccc(S(=O)(=O)NC(C)CCc2ccccc2)cc1 (stereo unspecified)	i	i	i	i	i
N#Cc1c(C(F)(F)F)cc(-c2ccco2)nc1SCc1ccncc1	i	i	i	-5.1*	i
Cc1cccc(N2CCN(C(=O)c3ccc4c(c3)OCCO4)CC2)c1C	i	i	i	i	i
CCCCCCN1C=CC=C/C1=C/C=C(C#N)C#N	i	i	i	-8.12*	i
CCn1cc(S(=O)(=O)CC(=O)Nc2ccc(OC)cc2)c2ccccc21	i	i	i	i	i
O=[N+]([O-])c1cccc(-c2cn3nc(-c4ccccc4)c(-c4ccccc4)nc3n2)c1	i	i	i	i	i
C/C(=C\C(=O)c1ccc(Br)cc1)Nc1cccc(Cl)c1	i	i	-8.09*	i	i
SMILES	RGS4 inh	MrgX1 agonist	RGS4 act	MrgX1 antagonist	MrgX1 PAM
CCN1CCCC1CNCc1cccc(OC)c1OCc1ccccc1 (stereo unspecified)	i	i	i	i	i
CC(C)c1ccc(-c2csc(NC(=O)c3cccs3)c2C(=O)O)cc1	i	i	i	-6.75*	19*
c1ccc(OCCCN2CCCC2)cc1	i	i	i	i	i
O=C1CC(c2ccccc2)CC(O)=C1C=NCc1ccncc1 (stereo unspecified)	i	i	i	-6.4*	i
CCCCOc1ccc(-c2cc(C(=O)NNC(=S)NCC)c3ccccc3n2)cc1	i	i	i	i	i
CC1=N/C(=C\c2ccc([N+](=O)[O-])cc2)C(=O)N1c1ccc(F)cc1F	i	i	i	i	16.9*
CCN(CC)CCCNC(=O)c1ccc2c(SCC(=O)O)c3c(nc2c1)CCC3	i	i	i	i	i
Cc1ccc(OCC(=O)NCCNC(=O)c2cccnc2)cc1C	i	i	i	i	i
O=C(CN1C(=O)S/C(=C/c2ccc(N3CCOCC3)cc2)C1=O)N1CCOCC1	i	i	-7.24*	i	i
CC(C)(C)c1ccc(-n2ncc3c2CCCC3NC(=O)CCN2CCCCC2=O)cc1 (stereo unspecified)	i	i	i	i	i
CCCCN1CC[C@H]2C=CC[C@@H](C(=O)NCc3ccc(OC)cc3)[C@H]2C1=O	i	i	i	i	i
COC(=O)c1ccccc1-n1cccc1C(=O)NP(=O)(N1CCOCC1)N1CCOCC1	i	i	i	i	i
CCOC(=O)C1CCCN(S(=O)(=O)c2cnc(Cl)c(Br)c2)C1 (stereo unspecified)	i	i	i	i	i
CC1(C)C[C@@H](O)CC2(C1)C[C@]1(C)CC(O)[C@H]2C(C)(C)C1 (stereo partly specified)	i	i	i	i	i
CCOc1ccc(NC(=O)CN(C)C(=O)c2cc(-c3ccc(OC)cc3)nc3ccccc23)cc1OCC	i	i	-8.01*	i	i
O=C(COc1ccccc1)N1CCN(c2nnc(-c3ccccc3)c3ccccc23)CC1	i	i	i	i	i
CCOC(=O)N1CCN(C(=O)CCSc2ccccc2)CC1	i	i	i	i	i
CCOc1cc(CNCc2ccccc2)ccc1OCc1ccc(Cl)cc1	i	i	i	i	i
CCc1ccc(N2CC(C(=O)N/N=C/c3ccccc3OC)CC2=O)cc1 (stereo unspecified)	i	i	i	i	i
C[C@H]1[C@H](C)CC[C@]2(C(=O)O)CC[C@]3(C)C(=CC[C@@H]4[C@@]5(C)C[C@@H](O)[C@H](O)C(C)(C)[C@@H]5CC[C@]43C)[C@H]12	i	i	-7.62*	i	i
CC(Oc1ccc(Cl)cc1Cl)c1nc(-c2ccc(NC(=O)c3ccco3)cc2)no1 (stereo unspecified)	i	i	i	-4.97*	i
Cc1cc2oc(=O)cc(CN3CCc4ccccc43)c2cc1Cl	i	54*	i	i	i
CCOC(=O)c1cc(-c2ccc(OC(F)F)cc2)nc2c1c(=O)[nH]c(=O)n2C	i	i	i	i	i
O=C(N=Nc1ccc(NOC(=O)c2ccccc2Br)cc1)c1ccccc1O	i	i	i	i	12*
CCC(C)NC(=O)Cn1c(=O)n(CCCCC(=O)NCc2ccco2)c(=O)c2ccccc21 (stereo unspecified)	i	i	i	i	i
Cc1cc2cc(CCNC(=O)CCc3ccccc3)c(=O)[nH]c2cc1C	i	i	i	i	i
